Source: ChEMBL document CHEMBL1122134, “Antimalarials. 14. 5-(aryloxy)-4-methylprimaquine analogues. A highly effective series of blood and tissue schizonticidal agents” (1982)

Legend:
Plasmodium cynomolgi [1] = assay: Cures in sporozoite-induced Plasmodium cynomolgi infected Rhesus monkeys (Macaca mulatta) on 0.316 mg/kg/day peroral dose after 7 days, n=2; assay type: functional; details: route oral
Mus musculus [2] = assay: Number of cures out of five mice (Mus musculus) infected with Plasmodium berghei at 20 mg/kg(X 1) subcutaneous administration
Plasmodium cynomolgi [3] = assay: Cures in sporozoite-induced Plasmodium cynomolgi infected Rhesus monkeys (Macaca mulatta) on 0.1 mg/kg/day peroral dose after 7 days, n=3; assay type: functional; details: route oral
Mus musculus [4] = assay: Number of animals found toxic out of five mice (Mus musculus) infected with Plasmodium berghei at 320 mg/kg(X 1) subcutaneous administration
Mus musculus [5] = assay: Number of cures out of five mice (Mus musculus) infected with Plasmodium berghei at 160 mg/kg(X 1) subcutaneous administration
Mus musculus [6] = assay: Number of cures out of five mice (Mus musculus) infected with Plasmodium berghei at 640 mg/kg(X 1) subcutaneous administration
Mus musculus [7] = assay: Suppressive antimalarial activity against Plasmodium berghei in Rane mice (Mus musculus) test (five mice (Mus musculus)) at a dose of 5 mg/kg(X 1); assay type: functional
Outline: (§1)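 Mice infected with Plasmodium berghei; five mice per dose. A single subcutaneous dose (mg/kg, ×1) was given 72 h after infection. Activity was scored as the increase in mean survival time over infected controls, with an increase of at least 100% counted as active. Cures are mice surviving at 60 days postinfection. Deaths attributed to the drug were scored as toxic.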

Mus musculus [8] = assay: Number of cures out of five mice (Mus musculus) infected with Plasmodium berghei at 40 mg/kg(X 1) subcutaneous administration
Plasmodium cynomolgi [9] = assay: Cures in sporozoite-induced Plasmodium cynomolgi infected Rhesus monkeys (Macaca mulatta) at 1 mg/kg/day (x 7) peroral dose; n=3; assay type: functional; details: route oral
Mus musculus [10] = assay: Number of cures out of five mice (Mus musculus) infected with Plasmodium berghei at 320 mg/kg(X 1) subcutaneous administration
Mus musculus [11] = assay: Number of cures out of five mice (Mus musculus) infected with Plasmodium berghei at 80 mg/kg(X 1) subcutaneous administration
[12] = Molar primaquine Index value of compound was determined; assay type: functional
Mus musculus [13] = assay: Number of animals found toxic out of five mice (Mus musculus) infected with Plasmodium berghei at 640 mg/kg(X 1) subcutaneous administration
Mus musculus [14] = assay: Number of cures out of five mice (Mus musculus) infected with Plasmodium berghei at 10 mg/kg(X 1) subcutaneous administration
Plasmodium cynomolgi [15] = assay: Radical curative activity in sporozoite-induced Plasmodium cynomolgi infected Rhesus monkeys (Macaca mulatta) on 1.75 mg/kg/day oral dose after 1 day; assay type: functional
Outline: (§2)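 Single oral dose (×1) in P. cynomolgi-infected rhesus monkeys, given alone or with chloroquine phosphate at 5 mg/kg of salt (×7). Drug was given in salt form but dose calculated as free base. Each animal scored as cure (C), suppressive failure (SF, blood not cleared) or relapse (R, tissues not cleared).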

Plasmodium cynomolgi [16] = assay: Radical curative activity in sporozoite-induced Plasmodium cynomolgi infected Rhesus monkeys (Macaca mulatta) after 3.5 mg/kg/day (x1) oral dose; assay type: functional; outline: as §2
Mus musculus [17] = assay: Suppressive antimalarial activity against Plasmodium berghei in Rane mice (Mus musculus) test (five mice (Mus musculus)) 20 mg/kg (X 1); assay type: functional; outline: as §1
Mus musculus [18] = assay: Suppressive antimalarial activity against Plasmodium berghei in Rane mice (Mus musculus) test (five mice (Mus musculus))80 mg/kg (X 1); assay type: functional; outline: as §1
Mus musculus [19] = assay: Suppressive antimalarial activity against Plasmodium berghei in Rane mice (Mus musculus) test (five mice (Mus musculus)) at a dose of 160 mg/kg (X 1); assay type: functional; outline: as §1
Mus musculus [20] = assay: Suppressive antimalarial activity against Plasmodium berghei in Rane mice (Mus musculus) test (five mice (Mus musculus)) 40 mg/kg (X 1); assay type: functional; outline: as §1
Plasmodium cynomolgi [21] = assay: Radical curative activity in sporozoite-induced Plasmodium cynomolgi infected Rhesus monkeys (Macaca mulatta) on 14 mg/kg/day peroral dose after 1 day; assay type: functional; details: route oral; outline: as §2
Plasmodium cynomolgi [22] = assay: Radical curative activity in sporozoite-induced Plasmodium cynomolgi infected Rhesus monkeys (Macaca mulatta) on 7 mg/kg/day peroral dose after 1 day; assay type: functional; details: route oral; outline: as §2
Mus musculus [23] = assay: Suppressive antimalarial activity against Plasmodium berghei in Rane mice (Mus musculus) test (five mice (Mus musculus)) 10 mg/kg(X 1); assay type: functional; outline: as §1
Plasmodium cynomolgi [24] = assay: Cures in sporozoite-induced Plasmodium cynomolgi infected Rhesus monkeys (Macaca mulatta) on 0.1 mg/kg/day peroral dose after 7 days, n=2; assay type: functional; details: route oral
Mus musculus [25] = assay: Number of animals found toxic out of five mice (Mus musculus) infected with Plasmodium berghei at 320 mg/kg(X 1)subcutaneous administration
Mus musculus [26] = assay: Number of animals found toxic out of five mice (Mus musculus) infected with Plasmodium berghei at 640 mg/kg(X 1) subcutaneous administration; remark: listed apart in the source
Mus musculus [27] = assay: Suppressive antimalarial activity against Plasmodium berghei in Rane mice (Mus musculus) test (five mice (Mus musculus)) at a dose of 5 mg/kg(X 1)A-active; assay type: functional; outline: as §1
Mus musculus [28] = assay: Number of animals found toxic out of five mice (Mus musculus) infected with Plasmodium berghei at 160 mg/kg(X 1)subcutaneous administration
Plasmodium cynomolgi [29] = assay: Cures in sporozoite-induced Plasmodium cynomolgi infected Rhesus monkeys (Macaca mulatta) on 1 mg/kg/day peroral dose after 7 days, n=2; assay type: functional; details: route oral
Plasmodium cynomolgi [30] = assay: Cures in sporozoite-induced Plasmodium cynomolgi infected Rhesus monkeys (Macaca mulatta) on 1.3 mg/kg/day peroral dose after 7 days, n=6; assay type: functional; details: route oral
Plasmodium cynomolgi [31] = assay: Relapses in sporozoite-induced Plasmodium cynomolgi infected Rhesus monkeys (Macaca mulatta) on 0.4375 mg/kg/day peroral dose after 1 day; assay type: functional; details: route oral; outline: as §2
Plasmodium cynomolgi [32] = assay: Suppressive failures in sporozoite-induced Plasmodium cynomolgi infected Rhesus monkeys (Macaca mulatta) on 3.5 mg/kg/day peroral dose after 1 day; assay type: functional; details: route oral; outline: as §2
Plasmodium cynomolgi [33] = assay: Suppressive failures in sporozoite-induced Plasmodium cynomolgi infected Rhesus monkeys (Macaca mulatta) on 0.875 mg/kg/day peroral dose after 1 day; assay type: functional; details: route oral; outline: as §2
Mus musculus [34] = assay: Mean survival time of mice (Mus musculus) infected with Plasmodium berghei at 5 mg/kg(X 1)subcutaneous administration
Plasmodium cynomolgi [35] = assay: Cures in sporozoite-induced Plasmodium cynomolgi infected Rhesus monkeys (Macaca mulatta) on peroral 14 mg/kg/day (x 1) dose; assay type: functional; details: route oral; outline: as §2
Plasmodium cynomolgi [36] = assay: Cures in sporozoite-induced Plasmodium cynomolgi infected Rhesus monkeys (Macaca mulatta) on 3.5 mg/kg/day peroral dose after 1 day; assay type: functional; details: route oral; outline: as §2
Plasmodium cynomolgi [37] = assay: Relapses in sporozoite-induced Plasmodium cynomolgi infected Rhesus monkeys (Macaca mulatta) on 0.875 mg/kg/day peroral dose after 1 day; assay type: functional; details: route oral; outline: as §2
Plasmodium cynomolgi [38] = assay: Cures in sporozoite-induced Plasmodium cynomolgi infected Rhesus monkeys (Macaca mulatta) on 7 mg/kg/day peroral dose after 1 day; assay type: functional; details: route oral; outline: as §2
Plasmodium cynomolgi [39] = assay: Suppressive failures in sporozoite-induced Plasmodium cynomolgi infected Rhesus monkeys (Macaca mulatta) on 1.75 mg/kg/day peroral dose after 1 day; assay type: functional; details: route oral; outline: as §2
Mus musculus [40] = assay: Number of mice (Mus musculus) found toxic when infected with Plasmodium berghei at 640 mg/kg(X 1) subcutaneous administration
Mus musculus [41] = assay: Number of cures out of five mice (Mus musculus) infected with Plasmodium berghei at 5 mg/kg(X 1) subcutaneous administration

SMILES | Cures (Plasmodium cynomolgi [1]) | Cures (Mus musculus [2]) | Cures (Plasmodium cynomolgi [3]) | Toxic animals (out of 5) (Mus musculus [4]) | Cures (Mus musculus [5]) | Cures (Mus musculus [6]) | Cures (Mus musculus [8]) | Cures (Plasmodium cynomolgi [9]) | Cures (Mus musculus [10]) | Cures (Mus musculus [11]) | Molar primaquine Index [12] | Cures (Mus musculus [13]) | Cures (Mus musculus [14]) | also measured
COc1cc(NC(C)CCCN)c2nccc(C)c2c1Oc1ccc(Cl)cc1Cl.O=P(O)(O)O (stereo not given) | 1 | 5 | 0 | 1 | 5 | 3 | 5 | 3 | 4 | 5 | 1.3 | 2 | 1 | MST (Mus musculus [7]): 5
COc1cc(NC(C)CCCN)c2ncccc2c1 (stereo not given) [PRIMAQUINE] |  |  |  | 5 |  |  |  |  |  |  |  | 5 |  | Cures (Plasmodium cynomolgi [15]): 2; Cures (Plasmodium cynomolgi [16]): 2; MST (Mus musculus [17]): 2.2; MST (Mus musculus [18]): 6.4; MST (Mus musculus [19]): 7; MST (Mus musculus [20]): 4.2; Cures (Plasmodium cynomolgi [21]): 2; Cures (Plasmodium cynomolgi [22]): 1
COc1ccc(Oc2c(OC)cc(NC(C)CCCN)c3nccc(C)c23)cc1.O=P(O)(O)O (stereo not given) | 2 | 1 |  |  | 5 | 2 | 5 | 3 | 5 | 5 | 4.3 |  |  | Cures (Mus musculus [4]): 0; MST (Mus musculus [23]): 5.9; MST (Mus musculus [7]): 5.5; Cures (Plasmodium cynomolgi [24]): 0
COc1cc(NC(C)CCCN)c2nccc(C)c2c1Oc1ccc(F)cc1.O=P(O)(O)O (stereo not given) | 2 | 4 | 0 |  | 5 | 3 | 5 | 3 | 4 | 5 | 4.2 |  | 3 | Cures (Mus musculus [25]): 1; Cures (Mus musculus [26]): 2; MST (Mus musculus [27]): 7
COc1cc(NC(C)CCCN)c2ncccc2c1.O=P(O)(O)O.O=P(O)(O)O (stereo not given) [PRIMAQUINE PHOSPHATE] | 0 |  |  | 5 |  |  |  |  |  |  |  | 5 |  | Cures (Mus musculus [28]): 2; Cures (Plasmodium cynomolgi [29]): 1; MST (Mus musculus [17]): 4; MST (Mus musculus [18]): 9.4; MST (Mus musculus [19]): 10.8; MST (Mus musculus [20]): 5; Cures (Plasmodium cynomolgi [30]): 6
COc1cc(NC(C)CCCN)c2nccc(C)c2c1Oc1cccc(C(F)(F)F)c1.O=C(O)CCC(=O)O (stereo not given) | 2 | 5 |  |  | 5 | 1 | 5 |  | 5 | 5 | 4.8 |  | 2 | Relapses (Plasmodium cynomolgi [31]): 4; Suppressive failures (Plasmodium cynomolgi [32]): 1; Suppressive failures (Plasmodium cynomolgi [33]): 3; MST (Mus musculus [34]): 6.9; Cures (Plasmodium cynomolgi [35]): 1; Cures (Plasmodium cynomolgi [36]): 1; Cures (Plasmodium cynomolgi [29]): 2; Relapses (Plasmodium cynomolgi [37]): 1; Cures (Plasmodium cynomolgi [38]): 2; Suppressive failures (Plasmodium cynomolgi [39]): 4; Cures (Mus musculus [40]): 4; Cures (Plasmodium cynomolgi [24]): 0
COc1cc(NC(C)CCCN)c2ncccc2c1 (stereo not given) |  |  |  |  |  |  |  |  |  |  | 1 |  |  | 
COc1cc(NC(C)CCCN)c2nccc(C)c2c1Oc1ccc(Cl)c(Cl)c1.O=P(O)(O)O (stereo not given) | 1 | 5 | 0 |  | 5 | 5 | 5 | 3 | 5 | 5 | 1.3 |  | 5 | Cures (Mus musculus [41]): 4
